{"data": "Published values gathered from unrelated publications", "target": "Mitogen-activated protein kinase kinase kinase 2 (MAP3K2, Homo sapiens, UniProt Q9Y2U5)", "Sequence (Q9Y2U5 1-619, as in one of the studies)": "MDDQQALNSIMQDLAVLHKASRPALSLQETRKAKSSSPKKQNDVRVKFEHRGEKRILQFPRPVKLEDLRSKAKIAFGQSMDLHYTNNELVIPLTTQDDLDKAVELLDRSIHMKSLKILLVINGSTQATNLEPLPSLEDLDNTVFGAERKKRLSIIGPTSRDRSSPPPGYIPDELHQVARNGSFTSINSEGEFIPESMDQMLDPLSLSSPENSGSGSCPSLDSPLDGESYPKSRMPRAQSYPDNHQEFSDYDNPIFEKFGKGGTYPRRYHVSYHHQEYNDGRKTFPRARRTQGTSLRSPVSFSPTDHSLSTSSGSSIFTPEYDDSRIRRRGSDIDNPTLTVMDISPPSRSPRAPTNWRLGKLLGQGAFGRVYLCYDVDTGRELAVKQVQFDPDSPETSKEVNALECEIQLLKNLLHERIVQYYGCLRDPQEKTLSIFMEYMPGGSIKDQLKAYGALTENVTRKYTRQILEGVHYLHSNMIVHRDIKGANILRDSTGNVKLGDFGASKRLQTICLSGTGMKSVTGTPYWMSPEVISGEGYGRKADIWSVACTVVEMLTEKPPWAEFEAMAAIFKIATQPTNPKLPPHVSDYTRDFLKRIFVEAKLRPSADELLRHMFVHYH", "note": "Lines come from different studies, so protocols differ."}
{"Structure (SMILES)": "N#CC1(c2ccccn2)CCN(Cc2cc(C(=O)O)c(=O)n3ccccc23)CC1", "test": "cell-free assay, competition with immobilised ligand", "setting": "1 µM", "measurement": "remaining binding", "value": "76%"}
{"Structure (SMILES)": "Cn1cc(-c2cc(F)cc(N3CCn4c(cc5c4CCCC5)C3=O)c2CO)cc(Nc2ccc(N3CCN(C4COC4)CC3)cn2)c1=O", "test": "enzyme activity, inhibitor", "setting": "0.1 µM", "measurement": "inhibition", "value": "-1%"}
{"Structure (SMILES)": "O=c1[nH]c2ccccc2n1C1CCN(Cc2ccc(-c3[nH]c4cc5ncnc5cc4nc3-c3ccccc3)cc2)CC1", "test": "cell-free assay", "setting": "0.5 µM", "measurement": "remaining signal", "value": "92.4%"}
{"Structure (SMILES)": "Nc1ncc(-c2nc(N3CCOCC3)nc(N3CCOCC3)n2)c(C(F)F)n1", "test": "binding, competition with immobilised ligand", "setting": "10 µM", "measurement": "remaining binding", "value": "71%"}
{"Structure (SMILES)": "CC(C)(C)c1cc(C=C(C#N)C#N)cc(Br)c1O", "test": "enzyme activity, inhibitor", "setting": "0.5 µM", "measurement": "remaining activity", "value": "93.7%"}
{"Structure (SMILES)": "Cn1cncc1[C@](O)(COc1ccc(C#N)cc1-c1ccc(OC(F)(F)F)cc1)c1ccc(C#N)cc1", "test": "cell-free assay, competition with immobilised ligand", "setting": "1 µM", "measurement": "remaining binding", "value": "77%"}
{"Structure (SMILES)": "COc1ncccc1-c1cnn2ccc(N3CCN(C(=O)OC(C)C)CC3)nc12", "test": "binding, competition with immobilised ligand", "setting": "1 µM", "measurement": "remaining binding", "value": "100%"}
{"Structure (SMILES)": "Cn1cc(-c2cccc(N3CCc4c(sc5c4CC(C)(C)C5)C3=O)c2CO)cc(Nc2ccncn2)c1=O", "test": "enzyme activity, inhibitor", "setting": "1 µM", "measurement": "inhibition", "value": "-2%"}
{"Structure (SMILES)": "COc1cc(Nc2ncc(F)c(Nc3ccc4c(n3)NC(=O)C(C)(C)O4)n2)cc(OC)c1OC", "test": "binding, competition with immobilised ligand", "setting": "10 µM", "measurement": "inhibition", "value": "99%"}
{"Structure (SMILES)": "Cc1nn(C)cc1-c1nc2c(N3CCN(Cc4ccc(Cl)cc4)CC3)c(Cl)cnc2[nH]1", "test": "binding, competition with immobilised ligand", "setting": "1 µM", "measurement": "remaining binding", "value": "77%"}
{"Structure (SMILES)": "COCc1c(-c2cc3cc(C)cc(OC)c3s2)c2c(N)ncnn2c1CN1CCNC(=O)C1", "test": "cell-free assay, competition with immobilised ligand", "setting": "1 µM", "measurement": "inhibition", "value": "98.8%"}
